Data from ChEMBL document CHEMBL1141513, “Synthesis and evaluation of [123I] labeled iodovinyl amino acids syn-, anti-1-amino-3-[2-iodoethenyl]-cyclobutane-1-carboxylic acid, and 1-amino-3-iodomethylene-cyclobutane-1-carboxylic acid as potential SPECT brain tumor imaging agents” (Bioorg Med Chem Lett, 2008).

Columns and labels:
[1] = Drug uptake in tumor cells in Fischer rat transplanted with rat 9L cells after 60 mins; assay type: ADME, Neoplasm; settings: read-out: Drug uptake
In short: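 Fischer rats bearing intracranially implanted 9L gliosarcoma tumours received the [123I]-labelled amino acid by injection. Radioactivity in tumour and normal tissues was counted at 30, 60 and 120 min post-injection, with n=5 per time point. Values were expressed as percent injected dose per gram tissue (%ID/g).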

Rattus norvegicus = organism: Rattus norvegicus; test: Ratio of drug uptake in tumor to brain in Fischer rat transplanted with rat 9L cells; assay type: ADME, organism-based
In short: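 Fischer rats with intracranial 9L gliosarcoma received [123I] tracer; tumor and brain radioactivity measured at 30, 60, 120 min p.i. (n=5 per time point) as %ID/g, ratio taken as tumor over brain uptake.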

9L [2] = test: Inhibition of drug uptake in rat 9L cells; assay type: cell-based
In short: (§1)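 9L rat gliosarcoma cells incubated with [123I] tracer in HBSS for 30 min at 37°C, with or without 10 mM BCH (L-type transport inhibitor) or MeAIB (A-type inhibitor); uptake expressed as %ID per 1×10^6 cells, inhibition relative to uninhibited controls; significance by 1-way ANOVA.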

9L [3] = test: Inhibition of drug uptake in rat 9L cells in presence of 10 mM BCH relative to control; assay type: cell-based; in short: as §1
[4] = Drug uptake in tumor cells of Fischer rat brain transplanted with rat 9L cells; assay type: ADME, cell-based; settings: read-out: Drug uptake
In short: (§2)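 [123I]-labelled amino acid given to Fischer rats bearing intracranially implanted 9L gliosarcoma; tumor and normal tissue radioactivity counted at 30, 60 and 120 min post injection, n=5 per time point; expressed as percent injected dose per gram tissue (%ID/g).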

[5] = Drug uptake in normal brain tissue in Fischer rat transplanted with rat 9L cells; assay type: ADME, tissue-based; in short: as §2
9L [6] = test: Inhibition of drug uptake in rat 9L cells in presence of 10 mM MeAIB relative to control; assay type: cell-based; in short: as §1

Row | SMILES | Ratio (Rattus norvegicus) | Drug uptake (9L [2]) | Drug uptake (9L [3]) | tissue uptake [4] | tissue uptake [5] | Activity (9L [6]) | tissue uptake at 1 h [1]
1 | N[C@]1(C(=O)O)C[C@H](C[18F])C1 | 6.9 |  |  |  |  |  | 1.59 %ID/g
2 | NC1(C(=O)O)CC(=C[123I])C1 (configuration not stated) | 4.7 | 8.4 %ID | 92.3% | 0.83 %ID/g | < 0.4 %ID/g |  | 
3 | N[C@]1(C(=O)O)C[C@@H](C[18F])C1 | 8.9 |  |  |  |  |  | 2.5 %ID/g

Continued, in another order:

Row | Ratio (Rattus norvegicus) | Drug uptake (9L [2]) | Drug uptake (9L [3]) | tissue uptake [4] | tissue uptake [5] | Activity (9L [6]) | SMILES | tissue uptake at 1 h [1]
4 | 7.3 | 8.4 %ID | 92.3% | 0.83 %ID/g | < 0.4 %ID/g | Not Active | N[C@]1(C(=O)O)C[C@H](/C=C/[123I])C1 | 
5 | 6.6 |  |  |  |  |  | N[C@]1(C(=O)O)C[C@@H]([18F])C1 [FLUCICLOVINE F18] | 1.72 %ID/g
6 | 6.5 | 8.4 %ID | 92.3% | 0.83 %ID/g | < 0.4 %ID/g |  | N[C@]1(C(=O)O)C[C@@H](/C=C/[123I])C1 | 
